# Cneo AK release = Cryptococcus neoformans lysis via adenylate kinase release; 360,000 tested, 0.2% active; C. neoformans lysis, adenylate kinase release luminescence, 4 h; normalised: neutral wells 0, clomiphene wells 100; lysis activity, % at 15 µM;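 active = mean lysis activity across replicates of at least 80%, whatever share of replicates individually reach that level; inactive = mean lysis activity below 80%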
#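 Assay system: Cryptococcus neoformans yeast cells / Dosing: single-point compound dose / Timing: 4 h at 37 °C static, read 1 h later / Measured by: luminescence of released adenylate kinase using an AK detection reagent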
# miR122 inh = inhibitors of miR-122 in Huh7 cells; 340,000 tested, 0.3% active; activation (reporter increase), % at 12.5 µM; Huh7 miR-122 Renilla luciferase sensor, 48 h; neutral wells = 0, positive control = 100;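 active = mean replicate activation score at least 90 and every replicate individually at or above 90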;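 also: higher luciferase means less miR-122 activity so hits act as miR-122 inhibitors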
# DENV2 CPE = inhibitors of DENV2 cytopathic effect | DENV2-infected cells, cytopathic effect rescue, plate reader | CPE inhibition, % at 9.99 µM | 350,000 tested, 1.7% active; in the data active = CPE inhibition above about 20%, passing the limit was not always enough; tested in BHK-21 cells;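 also: 0% = median of neutral control wells and 100% = median of positive control wells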
# rRNA inh HTS = selective bacterial rRNA inhibition in E. coli | E. coli WT GFP vs humanized-ribosome RFP mutants, fluorescence, 24 h; hits give low values; DMSO median 0, no signal -100 | GFP signal change (wild-type ribosome), % (test concentration not listed) | 350,000 tested, 1.6% active | AID 720706;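 active = significant combined selectivity score with lowered wild-type GFP, culture density cut under 30%, mutant RFP and density less affected; inactive = any of these conditions unmet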
# E-sel inducer = E-selectin induction on HUVECs; 260,000 tested, 0.37% active; P16581; activation, % at 7.58 µM; AID 686992; HUVEC E-selectin immunofluorescence imaging; normalized: neutral wells 0, TNF-alpha wells 100;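 active = mean E-selectin-positive cell signal at least 10% of the positive control, reached in at least 60% of replicates, without over 20% cell loss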
# Target sequence (P16581 whole entry, looked up): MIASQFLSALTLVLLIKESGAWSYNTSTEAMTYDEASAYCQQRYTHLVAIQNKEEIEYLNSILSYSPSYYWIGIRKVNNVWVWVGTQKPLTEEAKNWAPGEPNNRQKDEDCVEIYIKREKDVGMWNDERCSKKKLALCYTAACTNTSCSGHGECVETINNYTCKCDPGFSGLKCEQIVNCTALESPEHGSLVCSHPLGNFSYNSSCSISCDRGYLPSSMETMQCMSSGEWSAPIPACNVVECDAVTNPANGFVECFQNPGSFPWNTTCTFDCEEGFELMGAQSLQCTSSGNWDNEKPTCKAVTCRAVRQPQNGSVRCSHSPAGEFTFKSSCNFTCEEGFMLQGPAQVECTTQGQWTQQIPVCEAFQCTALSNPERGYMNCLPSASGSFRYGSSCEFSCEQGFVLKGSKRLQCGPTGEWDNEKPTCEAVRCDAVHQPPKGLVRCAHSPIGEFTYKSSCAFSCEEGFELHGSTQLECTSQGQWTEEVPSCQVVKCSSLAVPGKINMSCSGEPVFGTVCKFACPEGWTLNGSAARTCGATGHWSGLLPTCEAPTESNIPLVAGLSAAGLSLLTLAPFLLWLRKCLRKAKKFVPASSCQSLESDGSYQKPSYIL
#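 Material: HUVEC primary endothelial cells; Amount: 3,000 cells per well; Dosing: single concentration; Medium: EGM-2 growth medium on 0.1% gelatin-coated wells; Read-out basis: percent E-selectin-positive cells; Signal: immunofluorescence imaging; Control set: TNF-alpha, DMSO.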
# Active calls of the source: *; ? = inconclusive; nt = not tested or not shown; [ ] = another dose, or the depositor's remark. The list is not random: actives were taken first. Their share in the collection is about 3.1%.
SMILES,Cneo AK release,miR122 inh,DENV2 CPE,rRNA inh HTS,E-sel inducer
O=C(CNC(=O)c1ccccc1F)OCC(=O)N1CCCCC1,nt,-2.8,-3.8,20.2,8.0
C/C=C/c1ccc2c(c1)O[C@H](CN(C)S(=O)(=O)c1ccccc1)[C@H](C)CN([C@@H](C)CO)S2(=O)=O,89.9*,267.8*[16.7 µM],-2.6,-9.8,0.2
Cc1cccc(-c2n[nH]c(=S)n2/N=C/c2cccs2)c1,9.3,1.9,-0.3,-21.6*,0.2
C[C@@H]1CN([C@@H](C)CO)C(=O)Cc2cc(NC(=O)Nc3ccccc3)ccc2O[C@@H]1CN(C)C(=O)Nc1ccc(F)cc1,-1.9,-0.2[16.7 µM],39.9*,2.4,0.0
COc1cccc(C(=O)NN2CC(O)=C(c3nc4ccccc4s3)C2=N)c1,nt,-0.9,-3.6,8.0,nt
COc1ccc(S(=O)(=O)N(C)C[C@@H]2OCCCC[C@@H](C)Oc3ccc(NC(=O)Nc4cccc5ccccc45)cc3C(=O)N([C@@H](C)CO)C[C@H]2C)cc1,1.0,-0.2[16.7 µM],6.5,-4.1,0.4
COCC(C)n1c(SCc2cc(=O)n3cc(C)ccc3n2)nc2ccccc2c1=O (stereo not drawn),-1.0,-4.2,nt,-27.4*,nt
CN1C(=O)c2cc(NC(=O)Cc3cccs3)ccc2OC[C@@H]2O[C@H](CC(=O)NCC3CCCCC3)CC[C@@H]21,37.0,154.4*[16.7 µM],?,-6.5,0.0
Cc1ccc(O)c(C(=O)/C=C/c2ccc3c(c2)OCCCO3)c1,nt,nt,5.1,-12.6,nt
Cc1c(NS(=O)(=O)c2cccs2)cccc1-c1nc2cccnc2s1,nt,nt,1.8,0.1,-1.9
COc1cccc(-c2ccc3c(c2)[C@H]2[C@H](CCN2S(=O)(=O)c2ccccc2C)[C@H](CO)N3)c1,-12.3,1.6[16.7 µM],38.6*,-0.7,0.4
O=C(C[C@@H]1CC[C@H]2[C@@H](COC[C@@H](O)CN2C(=O)Nc2cc(Cl)cc(Cl)c2)O1)N1CCCCC1,-5.4,-10.6[16.7 µM],1.8,-49.9,0.7
Fc1ccc(-n2cc(CNCCc3ccncc3)c(-c3ccccc3Cl)n2)cc1,1.3,nt,4.1,-14.8,nt
O=C(c1ccco1)N(CCCN1CCOCC1)c1nc(-c2ccc(Cl)cc2)cs1,-3.2,8.1,nt,nt,nt
COc1ccc(-c2nc(NC(=O)Cn3c(=O)oc4ccccc43)sc2C)cc1,2.7,nt,-1.8,-8.2,39.0*
CN(C(=O)CSCC(=O)Nc1ccc(Cl)cc1)C1CCCCC1,-0.5,-0.4,62.2*,-21.2,-0.1
COC(=O)[C@@](C)(O)C1(C(=O)SC(C)(C)C)CC1,-1.4,1.7,130.0*,6.2,-0.1
CS(=O)(=O)N1C[C@H](O)COC[C@H]2O[C@@H](CC(=O)NCc3ccc(-c4ccccc4)cc3)CC[C@@H]21,-0.4,10.3[16.7 µM],78.8*,-4.6,0.3
COCC(=O)Nc1ccc2c(c1)OC[C@H](C)N(C(=O)c1ccncc1)C[C@H](C)[C@H](OC)CN(C)C2=O,-0.5,-21.1[16.7 µM],12.7,1.1,-0.2
CCCc1nc2oc3ccccc3c(=O)c2c(=O)n1-c1ccc(C)cc1,-1.0,-0.2,-9.4,-45.8*,0.6
COc1ccc2o/c(=N\O)c(C(=O)Nc3ccc(C)cc3)cc2c1,nt,nt,25.2*,-11.0,0.0
C[C@@H]1CN([C@H](C)CO)C(=O)Cc2cc(N(C)C)ccc2O[C@@H]1CN(C)Cc1ccc(C(=O)Nc2ccccc2N)cc1,8.1,130.4*[16.7 µM],-6.6,-4.3,6.1
C[C@@H]1CN([C@@H](C)CO)C(=O)Cc2cc(NC(=O)C3CC3)ccc2O[C@H]1CN(C)S(=O)(=O)c1ccccc1,-0.5,4.1[16.7 µM],33.6*,-0.5,nt
C[C@@H]1CN([C@@H](C)CO)C(=O)c2cccc(NS(=O)(=O)c3cn(C)cn3)c2O[C@@H]1CN(C)S(=O)(=O)c1ccc(Cl)cc1,3.1,-12.3[16.7 µM],9.8,0.8,0.0
Cc1ccc(-c2nc(NCCCO)c3ccccc3n2)cc1,-0.6,6.5,31.3*,-15.5,nt
SMILES,Cneo AK release,miR122 inh,DENV2 CPE,rRNA inh HTS,E-sel inducer
O=C(COC(=O)CC12CC3CC(CC(C3)C1)C2)Nc1cccnc1Cl,nt,nt,nt,-24.2*,2.4
C[C@@H]1CN([C@H](C)CO)C(=O)c2c(c3ccccc3n2C)-c2ccccc2CO[C@H]1CN(C)C(=O)[C@H](C)c1ccccc1,nt,nt,-6.0,0.6,-0.5
O=C(N[C@@H]1CC[C@@H](CCn2cc(C3(O)CCCC3)nn2)O[C@@H]1CO)C1CCCC1,0.4,-18.7[16.7 µM],-7.7,3.0,0.0
C[C@@H]1CN([C@H](C)CO)C(=O)c2cc(NS(=O)(=O)c3cn(C)cn3)ccc2O[C@H]1CN(C)Cc1ccc(-c2ccccc2)cc1,2.3,-7.4[16.7 µM],-0.9,-1.3,0.0
O=C(O)C[C@H]1C[C@H]2c3cc(NC(=O)NC4CCCC4)ccc3O[C@H]2[C@@H](CO)O1,1.8,3.5[16.7 µM],12.6,5.4,-0.3
CC(C)c1c(C(=O)N/N=C/c2cccs2)nnn1-c1nonc1N,-0.8,nt,3.1,-5.8,nt
O=C(Nc1cccc(Cl)c1)Nc1nc(-c2ccccc2)cs1,nt,nt,1.1,-34.0,-0.3
CN(C)C(=O)c1cccc(-c2ccc([C@H]3[C@H](CO)N4C(=O)CN(C(=O)C5CCCC5)C[C@@H]34)cc2)c1,nt,nt,0.1,7.3,-0.6
S=C(c1ccc(-c2cccc(Cl)c2)o1)N1CCCCC1,nt,nt,-6.1,-28.8*,0.0
COc1ccc(S(=O)(=O)N(C)C[C@@H]2Oc3c(NC(=O)Nc4ccccc4)cccc3C(=O)N([C@H](C)CO)C[C@@H]2C)cc1,nt,-4.2[16.7 µM],nt,-0.1,-0.4
C[C@H](CO)N1C[C@H](C)[C@H](CN(C)S(=O)(=O)c2ccc(Cl)cc2)OCCCC[C@H](C)Oc2ccc(NS(C)(=O)=O)cc2C1=O,2.8,4.2[16.7 µM],-11.0,-4.2,0.3
COc1ccc2c3c(n(C)c2c1)[C@@H](CO)N(C(=O)C1CCCC1)CC31CN(C(=O)Nc2cccc(F)c2)C1,nt,nt,77.3*,1.2,1.1
CC(C)NC(=O)NCC[C@@H]1CC[C@H](NC(=O)CN(C)C)[C@H](CO)O1,-1.7,-4.4[16.7 µM],-4.5,-0.1,-0.8
C/C(=N/NC(=O)CCC(=O)Nc1cccc(Cl)c1)c1ccc(C)cc1,nt,nt,27.6*,12.4,nt
Cc1ccc(C2CC(=O)C=C(NCC(C)C)C2)cc1 (stereo not drawn),4.6,-7.4,-5.0,4.8,-2.6
COc1cccc(C(=O)Nc2ccc3c(c2)C(=O)N(C)[C@@H]2CC[C@@H](CC(=O)NCC4CC4)O[C@H]2CO3)c1,-5.7,-4.0[16.7 µM],-12.3,-1.2,0.0
CSCCC(NS(=O)(=O)c1ccccc1)C(=O)OCc1cc(=O)oc2cc(O)ccc12 (stereo not drawn),2.7,21.6,-7.8,-22.5*,nt
COc1ccc(CCNC(=O)c2cc3c(=O)n4ccccc4nc3n(C3CCCCC3)c2=N)cc1,13.7,nt,13.4,-30.1,nt

# Compound activity: PubChem, Broad Institute
